The values that follow come from ChEMBL document CHEMBL3045289, “Molecular docking and three-dimensional quantitative structure-activity relationship studies on the binding modes of herbicidal 1-(substituted phenoxyacetoxy)alkylphosphonates to the E1 component of pyruvate dehydrogenase” (J Agric Food Chem, 2007).

SMILES strings stand for the structures.

The IC50 is the concentration needed to halve the response being measured.

The test has as its system Cucumis sativus. In words: Herbicidal activity against Cucumis sativus (cucumber) seeds assessed as inhibition of cucumber root at 28 degC for 3 days with 10 hr of lighting and 14 h in the dark. The test is classed as functional, organism-based. The method in brief: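 Compound dissolved in acetone with a drop of Tween 80, then diluted with water to the required concentrations. Five mL was applied to filter paper in Petri dishes, with 10 cucumber seeds pre-soaked in water for 6 h. Taproot length was read at 72 h as percent inhibition versus control. Three replicates at each of five or six concentrations; IC50 by log-probit regression.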
In the case of `COP(=O)(OC)C(C)OC(=O)COc1ccc(Cl)cc1` (stereo not drawn), the half-inhibitory concentration (IC50) is 427 nM.

In the case of `COP(=O)(OC)C(C)OC(=O)COc1ccc(Cl)cc1C` (stereo not drawn), the IC50 was 437 nM.

On to `COP(=O)(OC)C(C)OC(=O)COc1ccc(Cl)c(C)c1` (stereo not drawn), for which the IC50 is 2950 nM.

Turning to `COP(=O)(OC)C(C)OC(=O)COc1cc(C)ccc1Cl` (stereo not drawn), the IC50 was 49000 nM.

For `COP(=O)(OC)C(C)OC(=O)COc1cccc(Cl)c1Cl` (stereo not drawn), the IC50 was 209000 nM.

On to `COP(=O)(OC)C(C)OC(=O)COc1cccc(F)c1` (stereo not drawn), for which the IC50 was 112000 nM.

Consider `COP(=O)(OC)C(C)OC(=O)COc1ccc(F)cc1` (stereo not drawn), for which the IC50 is 1510 nM.

Consider `COP(=O)(OC)C(OC(=O)COc1cccc(F)c1)C(Cl)(Cl)Cl` (stereo not drawn), for which the half-maximal inhibitory concentration (IC50) is 83200 nM.

Take `COP(=O)(OC)C(OC(=O)COc1ccc(F)cc1)C(Cl)(Cl)Cl` (stereo not drawn): the half-inhibitory concentration (IC50) is 1170 nM.

Turning to `COP(=O)(OC)C(OC(=O)COc1ccc(Cl)cc1)C(Cl)(Cl)Cl` (stereo not drawn), the IC50 was 724 nM.

Regarding `COP(=O)(OC)C(OC(=O)COc1c(Cl)cccc1Cl)C(Cl)(Cl)Cl` (stereo not drawn), the IC50 was 115000 nM.

`COP(=O)(OC)C(OC(=O)COc1cccc(Cl)c1Cl)C(Cl)(Cl)Cl` (stereo not drawn): the IC50 was 70800 nM.

Take `COP(=O)(OC)C(OC(=O)COc1ccc(Cl)cc1C)C(Cl)(Cl)Cl` (stereo not drawn): the IC50 is 398 nM.

Take `COP(=O)(OC)C(OC(=O)COc1ccc(Cl)c(C)c1)C(Cl)(Cl)Cl` (stereo not drawn): the IC50 was 3470 nM.

In the case of `COP(=O)(OC)C(OC(=O)COc1cc(C)ccc1Cl)C(Cl)(Cl)Cl` (stereo not drawn), the IC50 is 75900 nM.

On to `COP(=O)(OC)C(OC(=O)COc1cccc(C(F)(F)F)c1)c1cccc(Cl)c1` (stereo not drawn), for which the IC50 is 14500 nM.

Take `COP(=O)(OC)C(OC(=O)COc1cccc(C(F)(F)F)c1)c1ccc(Cl)c(Cl)c1` (stereo not drawn): the IC50 was 8320 nM.

Regarding `COP(=O)(OC)C(OC(=O)COc1cccc(C(F)(F)F)c1)c1ccc(C)cc1` (stereo not drawn), the IC50 is 7410 nM.

As for `COP(=O)(O)C(OC(=O)COc1ccc(Cl)cc1Cl)c1ccco1` (stereo not drawn), the IC50 was 447 nM.

For `COP(=O)(O)C(OC(=O)COc1ccc(Cl)cc1Cl)c1ccccn1` (stereo not drawn), the IC50 is 575 nM.

As for `COP(=O)(O)C(OC(=O)COc1ccc(Cl)cc1Cl)c1ccccc1` (stereo not drawn), the IC50 is 955 nM.

Take `COP(=O)(O)C(OC(=O)COc1ccc(Cl)cc1Cl)c1ccccc1Cl` (stereo not drawn): the IC50 is 912 nM.

In the case of `COP(=O)(O)C(OC(=O)COc1ccc(Cl)cc1Cl)c1ccc(Cl)cc1` (stereo not drawn), the IC50 was 1320 nM.

Take `COP(=O)(O)C(OC(=O)COc1ccc(Cl)cc1Cl)c1ccc(Cl)cc1Cl` (stereo not drawn): the IC50 is 1020 nM.

With `COP(=O)(O)C(OC(=O)COc1ccc(Cl)cc1Cl)c1ccc(Cl)c(Cl)c1` (stereo not drawn), the IC50 was 891 nM.

For the compound `COc1ccc(C(OC(=O)COc2ccc(Cl)cc2Cl)P(=O)(O)OC)cc1` (stereo not drawn), the IC50 is 955 nM.

Regarding `COP(=O)(O)C(OC(=O)COc1ccc(Cl)cc1Cl)c1ccc(F)cc1` (stereo not drawn), the IC50 is 776 nM.

As for `COP(=O)(O)C(OC(=O)COc1ccc(Cl)cc1Cl)c1cccc([N+](=O)[O-])c1` (stereo not drawn), the IC50 was 1230 nM.

Consider `COP(=O)(O)C(OC(=O)COc1ccc(Cl)cc1Cl)c1ccc(C)cc1` (stereo not drawn), for which the IC50 is 1350 nM.

Turning to `COP(=O)(OC)C(C)OC(=O)COc1c(Cl)cccc1Cl` (stereo not drawn), the IC50 is 100000 nM.

As for `COP(=O)(OC)C(OC(=O)COc1cccc(F)c1)c1cccs1` (stereo not drawn), the concentration for half-maximal inhibition (IC50) is 126000 nM.

Turning to `COP(=O)(OC)C(OC(=O)COc1ccc(F)cc1)c1cccs1` (stereo not drawn), the IC50 is 2630 nM.

For the compound `COP(=O)(OC)C(OC(=O)COc1ccc(Cl)cc1Cl)c1cccs1` (stereo not drawn), the IC50 is 282 nM.

Take `COP(=O)(OC)C(OC(=O)COc1ccc(Cl)cc1)c1cccs1` (stereo not drawn): the IC50 was 575 nM.

Take `COP(=O)(OC)C(OC(=O)COc1c(Cl)cccc1Cl)c1cccs1` (stereo not drawn): the IC50 was 178000 nM.

Take `COP(=O)(OC)C(OC(=O)COc1cccc(Cl)c1Cl)c1cccs1` (stereo not drawn): the IC50 is 589000 nM.

For the compound `COP(=O)(OC)C(OC(=O)COc1ccc(Cl)cc1C)c1cccs1` (stereo not drawn), the IC50 was 468 nM.

Regarding `COP(=O)(OC)C(OC(=O)COc1ccc(Cl)c(C)c1)c1cccs1` (stereo not drawn), the IC50 is 2340 nM.

Regarding `COP(=O)(OC)C(OC(=O)COc1cc(C)ccc1Cl)c1cccs1` (stereo not drawn), the concentration for half-maximal inhibition (IC50) was 51300 nM.

Consider `COP(=O)(OC)C(OC(=O)COc1cccc(F)c1)c1ccccc1` (stereo not drawn), for which the IC50 is 112000 nM.

Consider `COP(=O)(OC)C(OC(=O)COc1ccc(F)cc1)c1ccccc1` (stereo not drawn), for which the IC50 is 1510 nM.

With `COP(=O)(OC)C(OC(=O)COc1ccc(Cl)cc1)c1ccccc1` (stereo not drawn), the IC50 is 427 nM.

Regarding `COP(=O)(OC)C(OC(=O)COc1c(Cl)cccc1Cl)c1ccccc1` (stereo not drawn), the IC50 is 85100 nM.

Regarding `COP(=O)(OC)C(OC(=O)COc1cccc(Cl)c1Cl)c1ccccc1` (stereo not drawn), the IC50 is 229000 nM.

For `COP(=O)(OC)C(OC(=O)COc1ccc(Cl)cc1C)c1ccccc1` (stereo not drawn), the IC50 was 355 nM.

For the compound `COP(=O)(OC)C(OC(=O)COc1ccc(Cl)c(C)c1)c1ccccc1` (stereo not drawn), the concentration for half-maximal inhibition (IC50) is 2570 nM.

Consider `COP(=O)(OC)C(OC(=O)COc1cc(C)ccc1Cl)c1ccccc1` (stereo not drawn), for which the IC50 is 72400 nM.

On to `COP(=O)(OC)C(OC(=O)COc1cccc(C(F)(F)F)c1)c1ccccc1Cl` (stereo not drawn), for which the IC50 was 7940 nM.

Take `COP(=O)(OC)C(OC(=O)COc1cccc(C(F)(F)F)c1)c1ccc(Cl)cc1` (stereo not drawn): the IC50 was 6920 nM.

Consider `COP(=O)(OC)C(OC(=O)COc1cccc(F)c1)c1ccco1` (stereo not drawn), for which the IC50 is 67600 nM.

As for `COP(=O)(OC)C(OC(=O)COc1ccc(F)cc1)c1ccco1` (stereo not drawn), the IC50 is 1820 nM.

As to `COP(=O)(OC)C(OC(=O)COc1ccc(Cl)cc1)c1ccco1` (stereo not drawn), the IC50 was 646 nM.

In the case of `COP(=O)(OC)C(OC(=O)COc1ccc(Cl)cc1Cl)c1ccco1` (stereo not drawn), the half-inhibitory concentration (IC50) is 339 nM.

As to `COP(=O)(OC)C(OC(=O)COc1c(Cl)cccc1Cl)c1ccco1` (stereo not drawn), the IC50 was 324000 nM.

Turning to `COP(=O)(OC)C(OC(=O)COc1cccc(Cl)c1Cl)c1ccco1` (stereo not drawn), the IC50 was 447000 nM.

As to `COP(=O)(OC)C(OC(=O)COc1ccc(Cl)cc1C)c1ccco1` (stereo not drawn), the IC50 is 3800 nM.

With `COP(=O)(OC)C(OC(=O)COc1ccc(Cl)c(C)c1)c1ccco1` (stereo not drawn), the IC50 was 3630 nM.

`COP(=O)(OC)C(OC(=O)COc1cc(C)ccc1Cl)c1ccco1` (stereo not drawn): the half-maximal inhibitory concentration (IC50) is 87100 nM.
